Measurements reported in ChEMBL document CHEMBL4613291, “Structural Elucidation and Antimicrobial Characterization of Novel Diterpenoids from Fabiana densa var. ramulosa” (ACS Med Chem Lett, 2020).
Activity calls are given as the source filed them. The rule behind the calls is not given here.

Assays:
Bacillus thuringiensis [1] = assay: Antimicrobial activity against Bacillus thuringiensis B15 assessed as reduction in bacterial growth at 64 uM incubated for 16 hrs by broth dilution method relative to control; assay type: functional; details: B15, 16 h
Outline: (§1)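 Bacterial growth was measured with the strain panel split into Gram-negative and Gram-positive groups. Growth is expressed as percentage of vehicle-treated control bacteria. Values are the mean of three independent experiments ± SEM. Each treated group was compared with control for significance (p < 0.05, 0.01, 0.0001). The highest concentration tested was 64 μM.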

[2] = tested on: Staphylococcus epidermidis; assay: Antimicrobial activity against Staphylococcus epidermidis ATCC 12228 assessed as reduction in bacterial growth at 64 uM incubated for 16 hrs by broth dilution method relative to control; assay type: functional; details: ATCC 12228, 16 h; outline: as §1
Priestia megaterium [3] = assay: Antimicrobial activity against Bacillus megaterium Bm11 assessed as reduction in bacterial growth at 16 to 64 uM incubated for 16 hrs by broth dilution method relative to control; assay type: functional; outline: as §1
Staphylococcus aureus [4] = assay: Antimicrobial activity against Staphylococcus aureus ATCC 25923 assessed as reduction in bacterial growth at 64 uM incubated for 16 hrs by broth dilution method relative to control; assay type: functional; details: ATCC 25923, 16 h; outline: as §1
[5] = Cytotoxicity against human HaCaT cells assessed as reduction in cell viability at 64 uM incubated for 24 hrs by MTT assay relative to control; assay type: cell-based; details: read-out: INH
Outline: (§2)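 Human immortalized keratinocytes (HaCaT) were exposed for 24 h across 16–64 μM. Metabolically active cells were read by MTT and calculated as a percentage of vehicle-treated cells. Values are the mean of three independent experiments ± SEM.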

[6] = tested on: Staphylococcus epidermidis; assay: Antimicrobial activity against Staphylococcus epidermidis ATCC 12228 assessed as reduction in bacterial growth at 16 to 64 uM incubated for 16 hrs by broth dilution method; assay type: functional, organism-based; outline: as §1
Pseudomonas aeruginosa = assay: Antimicrobial activity against Pseudomonas aeruginosa ATCC 27853 assessed as reduction in bacterial growth at 16 to 64 uM incubated for 16 hrs by broth dilution method; assay type: functional, organism-based; outline: as §1
Escherichia coli = assay: Antimicrobial activity against Escherichia coli ATCC 25922 assessed as reduction in bacterial growth at 16 to 64 uM incubated for 16 hrs by broth dilution method; assay type: functional, organism-based; outline: as §1
Priestia megaterium [7] = assay: Antimicrobial activity against Bacillus megaterium Bm11 assessed as reduction in bacterial growth at 16 to 64 uM incubated for 16 hrs by broth dilution method; assay type: functional, organism-based; outline: as §1
Staphylococcus aureus [8] = assay: Antimicrobial activity against Staphylococcus aureus ATCC 25923 assessed as reduction in bacterial growth at 16 to 64 uM incubated for 16 hrs by broth dilution method; assay type: functional, organism-based; outline: as §1
Bacillus thuringiensis [9] = assay: Antimicrobial activity against Bacillus thuringiensis B15 assessed as reduction in bacterial growth at 16 to 64 uM incubated for 16 hrs by broth dilution method; assay type: functional, organism-based; outline: as §1
HaCaT = assay: Cytotoxicity against human HaCaT cells assessed as reduction in cell viability at 16 to 64 uM incubated for 24 hrs by MTT assay; assay type: cell-based; outline: as §2

| Compound | inhibition at 64 µM (Bacillus thuringiensis [1]) | inhibition at 64 µM [2] | inhibition (INH) (Priestia megaterium [3]) | inhibition at 64 µM (Staphylococcus aureus [4]) | cytotoxicity at 24 h, 64 µM [5] | inhibition [6] | inhibition (Pseudomonas aeruginosa) | inhibition (Escherichia coli) | inhibition (Priestia megaterium [7]) | inhibition (Staphylococcus aureus [8]) | inhibition (Bacillus thuringiensis [9]) | Activity (HaCaT) |
| --- | --- | --- | --- | --- | --- | --- | --- | --- | --- | --- | --- | --- |
| C[C@]12C=C[C@@]3(CC[C@@H]4[C@@](C)(COC(=O)CCC(=O)O)CCC[C@@]4(C)[C@@H]3CC1)C2 | 100% | 80% | 80% | 40% | 20% |  |  |  |  |  |  |  |
| C[C@]12C=C[C@@]3(CC[C@@H]4[C@@](C)(COC(=O)C(=O)O)CCC[C@@]4(C)[C@@H]3CC1)C2 | 50% | 50% |  | 40% | 36% |  |  |  |  |  |  |  |
| C[C@]12C=C[C@@]3(CC[C@@H]4[C@@](C)(COC(=O)CCC(=O)OC[C@@]5(C)CCC[C@]6(C)[C@@H]5CC[C@@]57C=C[C@@](C)(CC[C@H]56)C7)CCC[C@@]4(C)[C@@H]3CC1)C2 |  |  |  |  |  | inactive | inactive | inactive | inactive | inactive | inactive |  |
| C[C@]12C=C[C@@]3(CC[C@@H]4[C@@](C)(COC(=O)CC(=O)OC[C@@]5(C)CCC[C@]6(C)[C@@H]5CC[C@@]57C=C[C@@](C)(CC[C@H]56)C7)CCC[C@@]4(C)[C@@H]3CC1)C2 |  |  |  |  |  | inactive | inactive | inactive | inactive | inactive | inactive |  |
| C[C@]12C=C[C@@]3(CC[C@@H]4[C@@](C)(CO)CCC[C@@]4(C)[C@@H]3CC1)C2 |  |  |  |  |  | inactive | inactive | inactive | inactive | inactive | inactive | Non-Toxic |
| C[C@]12C=C[C@@]3(CC[C@@H]4[C@@](C)(COC(=O)CC(=O)O)CCC[C@@]4(C)[C@@H]3CC1)C2 | > 70% |  | >70% |  | 14% | Active |  |  | Active | Active | Active |  |
| C[C@]12C=C[C@@]3(CC[C@@H]4[C@@](C)(COC(=O)C(=O)OC[C@@]5(C)CCC[C@]6(C)[C@@H]5CC[C@@]57C=C[C@@](C)(CC[C@H]56)C7)CCC[C@@]4(C)[C@@H]3CC1)C2 |  |  |  |  |  | inactive | inactive | inactive | inactive | inactive | inactive |  |
